Results: ChEMBL document CHEMBL1817624, “Structure-activity relationship and molecular mechanisms of ethyl 2-amino-6-(3,5-dimethoxyphenyl)-4-(2-ethoxy-2-oxoethyl)-4H-chromene-3-carboxylate (CXL017) and its analogues” (J Med Chem, 2011)

Experiments:
Type in all cases: functional
CCRF-CEM = experiment: Ratio of IC50 for vinblastine100-resistant human CCRF-CEM cells to IC50 for human CCRF-CEM cells
Outline: (§1)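 Parent and resistant lines (HL60/DNR, K562/HHT300, CCRF-CEM/VLB100) were kept at 37 °C in 5% CO2 with 10% FBS medium and seeded at 1 × 10⁴ cells/well. Cells were exposed for 48 h to serial dilutions in 1% DMSO final. Viability was read by CellTiter-Blue and IC50 fitted with a dose-response model. The ratio is resistant IC50 over parent IC50, from two independent experiments in triplicate.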

HL-60 = experiment: Ratio of IC50 for daunorubicin-resistant human HL60 cells to IC50 for human HL60 cells; outline: as §1
K562 = experiment: Ratio of IC50 for homoharringtonine300-resistant human K562 cells to IC50 for human K562 cells; outline: as §1

Row | SMILES | Ratio IC50 (CCRF-CEM) | Ratio IC50 (HL-60) | Ratio IC50 (K562)
1 | COc1cccc2c1C(=O)c1c(O)c3c(c(O)c1C2=O)C[C@@](O)(C(=O)CO)C[C@@H]3O[C@H]1C[C@H](N)[C@H](O)[C@H](C)O1 [DOXORUBICIN] | 6.1 | 80 | 32
2 | O=C1c2c(O)ccc(O)c2C(=O)c2c(NCCNCCO)ccc(NCCNCCO)c21 [MITOXANTRONE] | 2 | 7.5 | 11
3 | CC(=O)O[C@H]1C(=O)[C@@]2(C)[C@H]([C@H](OC(=O)c3ccccc3)[C@]3(O)C[C@H](OC(=O)[C@H](O)[C@@H](NC(=O)c4ccccc4)c4ccccc4)C(C)=C1C3(C)C)[C@]1(OC(C)=O)CO[C@@H]1C[C@@H]2O [PACLITAXEL] | 266 | >1000 | 91
4 | CC[C@]1(O)C[C@H]2CN(CCc3c([nH]c4ccccc34)[C@@](C(=O)OC)(c3cc4c(cc3OC)N(C=O)[C@H]3[C@@](O)(C(=O)OC)[C@H](OC(C)=O)[C@]5(CC)C=CCN6CC[C@]43[C@@H]65)C2)C1 [VINCRISTINE] | > 1000 | >1000 | > 1000
